From ChEMBL document CHEMBL2151038, “Synthesis, characterization and biological evaluation of some novel 2,4-thiazolidinediones as potential cytotoxic, antimicrobial and antihyperglycemic agents” (Bioorg Med Chem Lett, 2012)
Values after ≈ are worked out from the molar mass of the structure shown.

Assays:
Artemia salina = experiment: Cytotoxicity in brine shrimps larvae assessed as mortality after 24 hrs; format: functional; details: read-out: ED50 (the source's name)
Procedure, shortened: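 Artemia salina nauplii hatched 38 h under constant aeration in sterile brine (sea salt 38 g/L, pH 8.5 with 1 N NaOH). Ten nauplii per vial were exposed to a range of compound concentrations at 37 °C for 24 h under incandescent light, alongside vehicle-treated controls. Survivors were counted, % lethality was taken from mean survivors versus control, and ED50 came from probit analysis.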

Rattus norvegicus [1] = experiment: Antihyperglycemic activity in po dosed streptozotocin-induced type 2 diabetic Wistar albino rat assessed as reduction in plasma glucose level by glucometer; format: functional, organism-based
Procedure, shortened: (§1)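 Wistar albino rats of either sex, 150–200 g, fasted 16 h. Diabetes induced by nicotinamide 150 mg/kg, then STZ 65 mg/kg in citrate buffer pH 4.5. Glucose confirmed after 48 h. Groups of six. Oral dosing as 0.25% sodium CMC suspension at 10, 30 or 50 mg/kg. Rosiglitazone was the reference. Retro-orbital plasma glucose measured by glucometer before dosing and at 1, 2, 4, 6, 8, 12 and 24 h. Results as mean ± SEM, compared by ANOVA, t-test and Dunnett's test.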

Bacillus subtilis = experiment: Antibacterial activity against Bacillus subtilis NCIM 2063 after 24 hrs by NCCLS agar well diffusion method; format: functional; details: NCIM 2063, 24 h
Procedure, shortened: (§2)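 Nutrient agar seeded with 0.1 mL bacterial suspension (10⁵ CFU/mL in 0.85% saline). 6 mm wells filled with 0.1 mL compound. Plates in triplicate, 37 ± 0.5 °C for 24 h. MIC = lowest concentration giving complete growth inhibition.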

Bacillus pumilus = experiment: Antibacterial activity against Bacillus pumilus NCIM 2327 after 24 hrs by NCCLS agar well diffusion method; format: functional; details: NCIM 2327, 24 h; procedure, shortened: as §2
Staphylococcus aureus = experiment: Antibacterial activity against Staphylococcus aureus NCIM 2079 after 24 hrs by NCCLS agar well diffusion method; format: functional; details: NCIM 2079, 24 h; procedure, shortened: as §2
Micrococcus luteus = experiment: Antibacterial activity against Micrococcus luteus NCIM 2155 after 24 hrs by NCCLS agar well diffusion method; format: functional; details: NCIM 2155, 24 h; procedure, shortened: as §2
Pseudomonas aeruginosa = experiment: Antibacterial activity against Pseudomonas aeruginosa NCIM 2036 after 24 hrs by NCCLS agar well diffusion method; format: functional; details: NCIM 2036, 24 h; procedure, shortened: as §2
Klebsiella pneumoniae = experiment: Antibacterial activity against Klebsiella pneumoniae NCIM 5082 after 24 hrs by NCCLS agar well diffusion method; format: functional; details: NCIM 5082, 24 h; procedure, shortened: as §2
Escherichia coli = experiment: Antibacterial activity against Escherichia coli NCIM 2065 after 24 hrs by NCCLS agar well diffusion method; format: functional; details: NCIM 2065, 24 h; procedure, shortened: as §2
Proteus vulgaris = experiment: Antibacterial activity against Proteus vulgaris NCIM 2813 after 24 hrs by NCCLS agar well diffusion method; format: functional; details: NCIM 2813, 24 h; procedure, shortened: as §2
Candida albicans = experiment: Antifungal activity against Candida albicans NCIM 3102 after 48 hrs by NCCLS agar well diffusion method; format: functional; details: NCIM 3102, 48 h
Procedure, shortened: (§3)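 Spore suspensions in sterile distilled water adjusted to 10⁶ CFU/mL, 0.1 mL spread on potato-dextrose agar. 6 mm wells received 0.1 mL compound in 1% DMSO (final 16–512 µg/mL). Controls: 1% DMSO and ketoconazole (16 µg/mL). Triplicate plates, 48 h at 28 ± 0.2 °C. MIC = lowest concentration completely inhibiting growth.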

Aspergillus niger = experiment: Antifungal activity against Aspergillus niger NCIM 548 after 48 hrs by NCCLS agar well diffusion method; format: functional; details: NCIM 548, 48 h; procedure, shortened: as §3
Aspergillus oryzae = experiment: Antifungal activity against Aspergillus oryzae NCIM 643 after 48 hrs by NCCLS agar well diffusion method; format: functional; details: NCIM 643, 48 h; procedure, shortened: as §3
Penicillium chrysogenum = experiment: Antifungal activity against Penicillium chrysogenum NCIM 738 after 48 hrs by NCCLS agar well diffusion method; format: functional; details: NCIM 738, 48 h; procedure, shortened: as §3
[2] = Toxicity in mouse assessed as changes in vital functions; format: organism-based; details: in vivo
Rattus norvegicus [3] = experiment: Antihyperglycemic activity in streptozotocin-induced type 2 diabetic Wistar albino rat assessed as reduction in plasma glucose level at 10 mg/kg, po by glucometer; format: functional; procedure, shortened: as §1
Rattus norvegicus [4] = experiment: Antihyperglycemic activity in streptozotocin-induced type 2 diabetic Wistar albino rat assessed as reduction in plasma glucose level at 30 mg/kg, po by glucometer; format: functional; procedure, shortened: as §1
Rattus norvegicus [5] = experiment: Antihyperglycemic activity in streptozotocin-induced type 2 diabetic Wistar albino rat assessed as reduction in plasma glucose level at 50 mg/kg, po by glucometer; format: functional; procedure, shortened: as §1

Row | Structure (SMILES) | EC50 (Artemia salina) [µg/mL] | Activity (Rattus norvegicus [1]) | MIC (Bacillus subtilis) [µg/mL] | MIC (Bacillus pumilus) [µg/mL] | MIC (Staphylococcus aureus) [µg/mL] | MIC (Micrococcus luteus) [µg/mL] | MIC (Pseudomonas aeruginosa) [µg/mL] | MIC (Klebsiella pneumoniae) [µg/mL] | MIC (Escherichia coli) [µg/mL] | MIC (Proteus vulgaris) [µg/mL] | MIC (Candida albicans) [µg/mL] | MIC (Aspergillus niger) [µg/mL] | MIC (Aspergillus oryzae) [µg/mL] | MIC (Penicillium chrysogenum) [µg/mL] | MTD [2] [mg/kg] | Activity (Rattus norvegicus [3]) [mg/dL] | Activity (Rattus norvegicus [4]) [mg/dL] | Activity (Rattus norvegicus [5]) [mg/dL]
1 | O=C1NC(=O)/C(=C/c2ccc(/C=C/C(=O)c3ccc(F)cc3)cc2)S1 | 4.32 (≈ 12.2 µM) | Dose-dependent effect | 16 (≈ 45.3 µM) | 16 (≈ 45.3 µM) | 32 (≈ 90.6 µM) | 32 (≈ 90.6 µM) | 16 (≈ 45.3 µM) | 16 (≈ 45.3 µM) | 16 (≈ 45.3 µM) | 32 (≈ 90.6 µM) | 32 (≈ 90.6 µM) | 32 (≈ 90.6 µM) | 32 (≈ 90.6 µM) | 16 (≈ 45.3 µM) | 2000 | 22.74 | 25.67 | 33.12
2 | Nc1ccc(C(=O)/C=C/c2ccc(/C=C3\SC(=O)NC3=O)cc2)cc1 | 28.8 (≈ 82.2 µM) | Dose-dependent effect | 128 (≈ 365 µM) | 128 (≈ 365 µM) | 128 (≈ 365 µM) | 256 (≈ 731 µM) | 64 (≈ 183 µM) | 128 (≈ 365 µM) | 128 (≈ 365 µM) | 256 (≈ 731 µM) | 128 (≈ 365 µM) | 128 (≈ 365 µM) | 128 (≈ 365 µM) | 256 (≈ 731 µM) | 2000 | 21.34 | 24.72 | 29.87
3 | O=C1NC(=O)/C(=C/c2ccc(/C=C/C(=O)c3cc(OCc4ccccc4)cc(OCc4ccccc4)c3)cc2)S1 | 26.8 (≈ 49 µM) | Dose-dependent effect | 16 (≈ 29.2 µM) | 16 (≈ 29.2 µM) | 16 (≈ 29.2 µM) | 16 (≈ 29.2 µM) | 16 (≈ 29.2 µM) | 16 (≈ 29.2 µM) | 32 (≈ 58.4 µM) | 32 (≈ 58.4 µM) | 16 (≈ 29.2 µM) | 16 (≈ 29.2 µM) | 16 (≈ 29.2 µM) | 16 (≈ 29.2 µM) | 2000 | 21.76 | 26.87 | 30.12
4 | COc1cccc(C(=O)/C=C/c2ccc(/C=C3\SC(=O)NC3=O)cc2)c1 | 18.7 (≈ 51.2 µM) | Dose-dependent effect | 128 (≈ 350 µM) | 128 (≈ 350 µM) | 128 (≈ 350 µM) | 256 (≈ 701 µM) | 128 (≈ 350 µM) | 128 (≈ 350 µM) | 128 (≈ 350 µM) | 256 (≈ 701 µM) | 128 (≈ 350 µM) | 64 (≈ 175 µM) | 256 (≈ 701 µM) | 256 (≈ 701 µM) | 2000 | 16.41 | 28.73 | 34.61
5 | Nc1cccc(C(=O)/C=C/c2ccc(/C=C3\SC(=O)NC3=O)cc2)c1 | 33.2 (≈ 94.7 µM) | Dose-dependent effect | 256 (≈ 731 µM) | 256 (≈ 731 µM) | 256 (≈ 731 µM) | 256 (≈ 731 µM) | 128 (≈ 365 µM) | 256 (≈ 731 µM) | 64 (≈ 183 µM) | 256 (≈ 731 µM) | 256 (≈ 731 µM) | 64 (≈ 183 µM) | 128 (≈ 365 µM) | 256 (≈ 731 µM) | 2000 | 12.14 | 15.36 | 21.66
6 | O=C1NC(=O)/C(=C/c2ccc(/C=C/C(=O)c3ccc(O)cc3O)cc2)S1 | 49.2 (≈ 134 µM) | Dose-dependent effect | 256 (≈ 697 µM) | 256 (≈ 697 µM) | 256 (≈ 697 µM) | 512 (≈ 1390 µM) | 256 (≈ 697 µM) | 256 (≈ 697 µM) | 256 (≈ 697 µM) | 256 (≈ 697 µM) | 256 (≈ 697 µM) | 256 (≈ 697 µM) | 256 (≈ 697 µM) | 256 (≈ 697 µM) | 2000 | 26.86 | 33.72 | 41.67
7 | COc1ccc(C(=O)/C=C/c2ccc(/C=C3\SC(=O)NC3=O)cc2)cc1 | 16.2 (≈ 44.4 µM) | Dose-dependent effect | 64 (≈ 175 µM) | 64 (≈ 175 µM) | 32 (≈ 87.6 µM) | 64 (≈ 175 µM) | 64 (≈ 175 µM) | 64 (≈ 175 µM) | 32 (≈ 87.6 µM) | 64 (≈ 175 µM) | 128 (≈ 350 µM) | 128 (≈ 350 µM) | 128 (≈ 350 µM) | 128 (≈ 350 µM) | 2000 | 33.88 | 37.04 | 48.71
8 | O=C1NC(=O)/C(=C/c2ccc(/C=C/C(=O)c3ccc4c(c3)Cc3ccccc3-4)cc2)S1 | 39.7 (≈ 93.6 µM) | Dose-dependent effect | 256 (≈ 604 µM) | 256 (≈ 604 µM) | 256 (≈ 604 µM) | 512 (≈ 1210 µM) | 128 (≈ 302 µM) | 256 (≈ 604 µM) | 128 (≈ 302 µM) | 512 (≈ 1210 µM) | 256 (≈ 604 µM) | 256 (≈ 604 µM) | 256 (≈ 604 µM) | 512 (≈ 1210 µM) | 2000 | 39.83 | 44.62 | 52.81
9 | O=C1NC(=O)/C(=C/c2ccc(/C=C/C(=O)c3cccc(F)c3)cc2)S1 | 9.28 (≈ 26.3 µM) | Dose-dependent effect | 32 (≈ 90.6 µM) | 32 (≈ 90.6 µM) | 32 (≈ 90.6 µM) | 64 (≈ 181 µM) | 32 (≈ 90.6 µM) | 32 (≈ 90.6 µM) | 32 (≈ 90.6 µM) | 64 (≈ 181 µM) | 64 (≈ 181 µM) | 64 (≈ 181 µM) | 64 (≈ 181 µM) | 64 (≈ 181 µM) | 2000 | 12.08 | 16.87 | 20.66
10 | Cc1ccc(O)c(C(=O)/C=C/c2ccc(/C=C3\SC(=O)NC3=O)cc2)c1 | 39.4 (≈ 108 µM) | Dose-dependent effect | 128 (≈ 350 µM) | 256 (≈ 701 µM) | 256 (≈ 701 µM) | 512 (≈ 1400 µM) | 256 (≈ 701 µM) | 128 (≈ 350 µM) | 128 (≈ 350 µM) | 512 (≈ 1400 µM) | 128 (≈ 350 µM) | 128 (≈ 350 µM) | 64 (≈ 175 µM) | 64 (≈ 175 µM) | 2000 | 31.76 | 37.03 | 42.13
11 | O=C1NC(=O)/C(=C/c2ccc(/C=C/C(=O)c3ccc(O)cc3)cc2)S1 | 36.2 (≈ 103 µM) | Dose-dependent effect | 256 (≈ 729 µM) | 128 (≈ 364 µM) | 128 (≈ 364 µM) | 256 (≈ 729 µM) | 512 (≈ 1460 µM) | 128 (≈ 364 µM) | 128 (≈ 364 µM) | 512 (≈ 1460 µM) | 512 (≈ 1460 µM) | 256 (≈ 729 µM) | 256 (≈ 729 µM) | 512 (≈ 1460 µM) | 2000 | 21.83 | 30.21 | 37.12
12 | O=C1NC(=O)/C(=C/c2ccc(/C=C/C(=O)c3ccc4ccccc4c3)cc2)S1 | 48.1 (≈ 125 µM) | Dose-dependent effect | 512 (≈ 1330 µM) | 512 (≈ 1330 µM) | 512 (≈ 1330 µM) | 512 (≈ 1330 µM) | 512 (≈ 1330 µM) | 512 (≈ 1330 µM) | 512 (≈ 1330 µM) | 512 (≈ 1330 µM) | 512 (≈ 1330 µM) | 512 (≈ 1330 µM) | 512 (≈ 1330 µM) | 512 (≈ 1330 µM) | 2000 | 23.75 | 31.84 | 36.93
